# Experimental data gathered from unrelated publications.
# Compare with care: the assays were run in different laboratories.
# Sample: plasma
SMILES,test system,conditions,half-life
[2H]c1cc(C)c(NC(=O)c2cnc(Nc3cc(N4CCC(O)CC4)nc(C)n3)s2)c(Cl)c1,male Sprague-Dawley rat,"intravenous, 1 mg/kg",1.9 h
C[C@]1(O)CCCN(c2nc(Nc3ccc(S(=O)(=O)N[C@H]4CC[C@H](CN5CCN(c6ccc(C7CCC(=O)NC7=O)c(F)c6)CC5)CC4)cc3F)ncc2C(F)(F)F)C1 (stereo partly shown),rat,"intravenous, 2 mg/kg",6 h
C=CC(=O)N1CCC([C@@H]2CCNc3c(C(N)=O)c(-c4ccc(Oc5ccccc5)cc4)nn32)CC1,Sprague-Dawley rat,"oral, 16 mg/kg",2.24 h
CC[C@H](C)[C@H](NC(=O)[C@@H]1CCCN1C(=O)CNC(=O)[C@H](Cc1ccccc1)NC(=O)[C@H](CC(N)=O)NC(=O)[C@H](CC(N)=O)NC(=O)[C@H](CO)NC(=O)[C@H](CO)NC(=O)[C@H](Cc1c[nH]cn1)NC(=O)[C@H](CCCNC(=N)N)NC(=O)[C@H](CC(C)C)NC(=O)[C@H](Cc1ccccc1)NC(=O)[C@H](CCC(=O)O)NC(=O)[C@H](C)NC(=O)[C@H](CC(C)C)NC(=O)[C@H](CCCNC(=N)N)NC(=O)[C@H](CCC(N)=O)NC(=O)[C@@H](NC(=O)[C@H](C)NC(=O)[C@@H]1CSSC[C@H](NC(=O)[C@H](CCCCN)NC(=O)CC[C@H](NC(=O)CCCCCCCCCCCCCCCCCCC(=O)O)C(=O)O)C(=O)N[C@@H](CC(N)=O)C(=O)N[C@@H]([C@@H](C)O)C(=O)N[C@@H](C)C(=O)N[C@@H]([C@@H](C)O)C(=O)N1)[C@@H](C)O)C(=O)N[C@@H](CC(C)C)C(=O)N1CCC[C@H]1C(=O)N1CCC[C@H]1C(=O)N[C@H](C(=O)N[C@@H](CC(N)=O)C(=O)N[C@H](C(=O)NCC(=O)N[C@@H](CO)C(=O)N[C@@H](CC(N)=O)C(=O)N[C@H](C(=O)N1CCC[C@H]1C(N)=O)[C@@H](C)O)C(C)C)[C@@H](C)O,male Sprague-Dawley rat,"subcutaneous, 30 nmol/kg, single dose",26.8 h
COc1ccc(N(Cc2csc(-c3ccccc3)n2)C(=O)CCCCCC(=O)NO)cc1,female Sprague-Dawley rat,"intravenous, 5 mg/kg",0.63 h
CNS(=O)(=O)c1ccc(Nc2ncc(C(F)(F)F)c([C@H]3CC[C@@](C)(O)CC3)n2)c(C)c1,rat,"intravenous, 2 mg/kg",1.3 h
CCOCC(=O)N1CCC[C@H](C(=O)NCc2nc(-c3ccc(C#N)nc3)cs2)C1,male Sprague-Dawley rat,"oral, 3 mg/kg",1.6 h
Cc1nc(Nc2ncc(C(=O)Nc3c(C)cccc3Cl)s2)cc(N2CC[C@H](N)C2)n1,male Sprague-Dawley rat,"intravenous, 1 mg/kg",3.8 h
Cc1cc(S(=O)(=O)N[C@H]2CC[C@H](N3CCN(CC4CCN(c5cccc6c5n(C)c(=O)n6C5CCC(=O)NC5=O)CC4)CC3)CC2)ccc1Nc1ncc(C(F)(F)F)c(N2CCC[C@](C)(O)C2)n1 (stereo partly shown),rat,"intravenous, 2 mg/kg",4.3 h
CNC(=O)c1cc(Oc2ccc(NC(=O)Nc3ccc(Cl)c(C(F)(F)F)c3)cc2)ccn1,male Sprague-Dawley rat,"oral, 100 mg/kg, single dose",13.8 h
COc1nc(-c2cccc(-c3ccccc3)c2C)ccc1CNCCNC(=O)CCCCCCCCCCC(=O)N1CCN(CCNC(=O)c2cc3c(=O)n4cccc(C)c4nc3n(CCc3cccs3)c2=N)CC1,male Sprague-Dawley rat,"intraperitoneal, 4 mg/kg",4.7 h
COCC(=O)N1CCC[C@H](C(=O)NCc2nc(-c3ccc(C#N)cc3)cs2)C1,male Sprague-Dawley rat,"oral, 3 mg/kg",2.4 h
COc1cc(-c2cc(C(C)=O)n3ccccc23)c(OC)cc1Cn1ccnc1,male Sprague-Dawley rat,"intravenous, 5 mg/kg",0.75 h
C[C@@]12C[C@@]3(O)O[C@@H](O1)[C@]1(COC(=O)c4ccccc4)[C@H]3C[C@@]12O[C@@H]1O[C@H](CO)[C@@H](O)[C@H](O)[C@H]1O,male Sprague-Dawley rat,"oral, 80 mg/kg",11.4 h
Cc1cc(S(=O)(=O)NC2CC(N3CCN(CC4CCN(c5cccc6c5n(C)c(=O)n6C5CCC(=O)NC5=O)CC4)C4(CC4)C3)C2)ccc1Nc1ncc(C(F)(F)F)c(N2CCC[C@](C)(O)C2)n1 (stereo partly shown),rat,"intravenous, 2 mg/kg",3.5 h
CCCCCCCCCC(=O)N[C@@H](Cc1c[nH]c2ccccc12)C(=O)N[C@H](CC(N)=O)C(=O)N[C@@H](CC(=O)O)C(=O)N[C@@H]1C(=O)NCC(=O)N[C@@H](CCCN)C(=O)N[C@@H](CC(=O)O)C(=O)N[C@H](C)C(=O)N[C@@H](CC(=O)O)C(=O)NCC(=O)N[C@H](CO)C(=O)N[C@@H]([C@H](C)CC(=O)O)C(=O)N[C@@H](CC(=O)c2ccccc2N)C(=O)O[C@@H]1C,male Wistar rat,"subcutaneous, 125 mg/kg, single dose",2.6 h
COc1ccc(-c2coc3cc(O)cc(O)c3c2=O)cc1,rat,"intravenous, 2 mg/kg",0.19 h
Cn1c(=O)c2[nH]cnc2n(C)c1=O,male Sprague-Dawley rat,"intravenous, 11.25 mg/kg",4.81 h
CCONC(=O)N1CCC[C@H](C(=O)NCc2nc(-c3ccc(C#N)cc3)cs2)C1,male Sprague-Dawley rat,"intravenous, 1 mg/kg",2.2 h
CNS(=O)(=O)c1ccc(Nc2ncc3cc(Cl)c(=O)n(C4CCCC4)c3n2)c(C)c1,rat,"intravenous, 2 mg/kg",1.2 h
CCOCC(=O)N1CCC[C@H](C(=O)NCc2nc(-c3ccc(C)nc3)cs2)C1,male Sprague-Dawley rat,"intravenous, 1 mg/kg",2.1 h
CCCCC(=O)Nc1ccc(-c2ccc3ncn(CCC)c(=O)c3c2)cn1,male rat,"intravenous, 2.5 mg/kg",0.582 h
CNS(=O)(=O)c1ccc(Nc2ncc(C(F)(F)F)c(N3CCC(C)(O)CC3)n2)c(C)c1,rat,"intravenous, 2 mg/kg",0.7 h
O=C1CCC(N2Cc3cc(C4CCN(Cc5ccccc5)CC4)ccc3C2=O)C(=O)N1 (stereo not shown),male Sprague-Dawley rat,"intravenous, 1 mg/kg",4.29 h
Cc1cc(S(=O)(=O)NC2CC(N3CCN(CC4CCN(c5ccc6c(c5F)n(C)c(=O)n6C5CCC(=O)NC5=O)CC4)CC3)C2)ccc1Nc1ncc(C(F)(F)F)c(N2CCCC(C)(O)C2)n1 (stereo not shown),rat,"intravenous, 2 mg/kg",7.2 h
COCC(=O)N1CCC[C@H](C(=O)NCc2nc(-c3ccccc3)cs2)C1,male Sprague-Dawley rat,"oral, 3 mg/kg",3.9 h
Cc1cc(S(=O)(=O)NC2CC(N3CC[C@@H](OC4CN(c5cccc6c5n(C)c(=O)n6C5CCC(=O)NC5=O)C4)[C@H](F)C3)C2)ccc1Nc1ncc(C(F)(F)F)c(N2CCC[C@](C)(O)C2)n1 (stereo partly shown),rat,"intravenous, 2 mg/kg",2.4 h
CONC(=O)c1cccc2c1cc(C)n2-c1nc2c(c(NCc3ccccc3)n1)CCCN2,male Sprague-Dawley rat,"intravenous, 1 mg/kg, single dose",3.13 h
CC(C)(N)COCC(=O)N1CCC[C@H](C(=O)NCc2nc(-c3ccc(C(F)(F)F)cc3)cs2)C1,male Sprague-Dawley rat,"intravenous, 1 mg/kg",7.2 h
CC(=O)O[C@@H]1CC[C@@]2(C)[C@@H](CC[C@]3(C)[C@@H]2C(=O)C=C2[C@@H]4[C@@H](C)[C@H](C)CC[C@]4(C)CC[C@]23C)[C@@]1(C)C(=O)O,female Wistar rat,"oral, 1 mg/kg, single dose",9.9 h
C[C@H]1Oc2cc(cnc2N)-c2c(nn(C)c2C#N)CN(C)C(=O)c2ccc(F)cc21,male Sprague-Dawley rat,"oral, 50 mg/kg, single dose",17.6 h
